The record followed here is ChEMBL document CHEMBL1140174, “A copper(I)-catalyzed 1,2,3-triazole azide-alkyne click compound is a potent inhibitor of a multidrug-resistant HIV-1 protease variant” (J Med Chem, 2008).

Calls of active or inactive are those of the source. The rule behind the calls is not given here.

For assay [1], the system named is Human immunodeficiency virus 1. Description: Antiviral activity against wild type HIV1 in human SupT1 cells assessed as inhibition of viral replication measured at 6 days postinfection by p24 ELISA assay. The format is functional, organism-based. To be noted: Human immunodeficiency virus 1, SUP-T1, 144 h. The method in brief:
(§1)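 SupT1 cells (RPMI 1640, 10% FCS, 2mM L-glutamine, penicillin/streptomycin) infected with 10–100ng/mL p24 of virus at 37°C, washed, then cultured ± inhibitor at 1–4000 nM. Supernatant sampled every second day with media and inhibitor replenished. p24 measured by ELISA at 6 days post-infection, expressed as percentage of untreated cells; EC50 by nonlinear regression.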

Assay [2] relates to Human immunodeficiency virus 1. Description: Antiviral activity against wild type HIV1 in human SupT1 cells assessed as viral LTR-driven luciferase activity using TZM-bl cells. To be noted: Human immunodeficiency virus 1, SUP-T1. The format is functional, organism-based. The method in brief: (§2)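 SupT1 cells infected at MOI 0.001–0.005 and cultured with inhibitor at 1–4000 nM. On day 5–6, cell-free supernatant transferred to 10^4 TZM-bl cells carrying an HIV-1 LTR-driven luciferase reporter. Luciferase read by luminescence after 48 h. EC50 from nonlinear regression.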

For assay [3], the system named is Human immunodeficiency virus 1. The assay is described as follows: Antiviral activity against multidrug-resistant HIV1 with protease V82A, M46I, F53L, V77I, L24I, L63P mutation in human SupT1 cells assessed as inhibition of viral replication measured at 6 days postinfection by p24 ELISA assay. The format is functional, organism-based. As to conditions: Human immunodeficiency virus 1, SUP-T1, 144 h. The gist of the method:
as §1

In assay [4] the test system is Human immunodeficiency virus 1. Description: Antiviral activity against wild type HIV1 in human SubT1 cells assessed as inhibition of viral replication at 250 nM measured at 6 days postinfection by p24 ELISA assay. The format is functional, organism-based. The method in brief:
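SupT1 cells (RPMI 1640, 10% fetal calf serum) were infected with wild-type HIV-1 (10–100ng/mL p24) at 37°C, washed, then cultured with inhibitor at 1–4000 nM. Every second day supernatant was sampled and medium plus inhibitor replaced. p24 was measured by ELISA 6 days post-infection and expressed as a percentage of untreated cells (relative p24).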

Assay [5] concerns Human immunodeficiency virus 1. Description: Antiviral activity against multidrug-resistant HIV1 with protease V82A, M46I, F53L, V77I, L24I, L63P mutation in human SupT1 cells assessed as viral LTR-driven luciferase activity using TZM-bl cells. The format is functional, organism-based. As to conditions: Human immunodeficiency virus 1, SUP-T1. The method in brief: as §2
Assay [6] concerns the target Protease (Human immunodeficiency virus 1, UniProt Q9YQ12). The assay is described as follows: Inhibition of wild type HIV1 protease. The gist of the method:
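Purified HIV-1 protease (expression and purification described in earlier work) is preincubated with inhibitor in 25mM MES pH 5.6, 200mM NaCl, 5% glycerol, 1mM DTT in a prewarmed plate. Final concentrations: 25nM protease, 30µM fluorogenic anthranilyl substrate H-2992, 0.001–600µM inhibitor. Cleavage is read as fluorescence intensity. IC50 comes from nonlinear regression of initial velocities against inhibitor concentration, and Ki is calculated with the Cheng-Prusoff equation.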

Assay [7] deals with Human immunodeficiency virus 1. Description: Antiviral activity against multidrug-resistant HIV1 with protease V82A, M46I, […], V77I, L24I, L63P mutation in human SubT1 cells assessed as inhibition of viral replication at 250 nM measured at 6 days postinfection by p24 ELISA assay relative to control. The format is functional. The gist of the method:
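SupT1 cells (RPMI 1640, 10% fetal calf serum, 2mM L-glutamine, penicillin/streptomycin) infected with 10–100ng/mL p24 of SupT1-grown virus at 37°C, washed, then resuspended in medium with or without inhibitor (1–4000 nM range). Supernatant sampled every second day with medium and inhibitor replenished. p24 quantified by ELISA 6 days post infection, expressed as percentage of untreated cells.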

Assay [8] can be described thus: Inhibition of multidrug-resistant HIV1 protease with V82A, M46I, F53L, V77I, L24I, L63P mutation. Also on record: species or system Human immunodeficiency virus 1. The gist of the method:
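Fluorogenic cleavage assay with purified protease in 25mM MES pH 5.6, 200mM NaCl, 5% glycerol, 1mM DTT. Final concentrations 25nM enzyme, 30μM anthranilyl substrate H-2992, inhibitor 0.001–600μM. Reaction started by adding substrate in a prewarmed plate, read by fluorescence. IC50 by nonlinear regression of initial velocities; Ki from Cheng-Prusoff.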

Chain of Protease (Q9YQ12 whole entry): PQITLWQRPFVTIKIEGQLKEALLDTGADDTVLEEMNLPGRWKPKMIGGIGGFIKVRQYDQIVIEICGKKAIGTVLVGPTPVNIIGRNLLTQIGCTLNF

For the compound `CC(C)[C@H](NC(=O)[C@H](C)NC(=O)OCc1ccccc1)C(=O)N[C@@H](Cc1ccccc1)[C@@H](O)[C@H](O)[C@H](Cc1ccccc1)NC(=O)[C@@H](NC(=O)[C@H](C)NC(=O)OCc1ccccc1)C(C)C`, the 50% effective concentration (EC50) in assay [1] worked out at 46 nM; in assay [2] it was 92 nM.

Turning to `COc1ccc(S(=O)(=O)N(CC(C)C)C[C@@H](O)[C@H](Cc2ccccc2)n2cc(COC(=O)N[C@H]3c4ccccc4C[C@H]3O)nn2)cc1`, the EC50 worked out at 30 nM in assay [1], 55 nM in assay [3], 86 nM in assay [2] and 260 nM in assay [5]. Moreover, the result in assay [4] was Active. Also, the 50% inhibitory concentration (IC50) in assay [6] worked out at 6 nM; in assay [8] it was 15.7 nM. Moreover, the inhibitory constant (Ki) in assay [6] came to 2.7 nM; in assay [8], 7.1 nM. Also, in assay [7], the “fold change (FC)” value was 20.
